Bioassay records as filed in PubChem BioAssay.
PostGolgi yeast = growth inhibition of a yeast mutant, post-Golgi transport screen; post-Golgi transport phenotypic cell assay; inhibition, % at 10 µM; 0.9% of 98,000 active; AID 739;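 also: yeast cells grown in 1536-well plates; yeast grown about 18 h at 30C before absorbance read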
PostGolgi ctrl = growth of the yeast control strain, post-Golgi counter-screen; efflux-deficient yeast background strain, growth absorbance A615, 16 h; inhibition, % at 10 µM; 5% of 98,000 active; AID 738
HePTP inhibitor = blocks human HePTP tyrosine phosphatase | P35236 | recombinant HePTP phosphatase activity, OD absorbance | inhibition, % at 20 µM | 0.64% of 110,000 active; in the data active = inhibition above about 50%
Target sequence (P35236 whole entry, looked up): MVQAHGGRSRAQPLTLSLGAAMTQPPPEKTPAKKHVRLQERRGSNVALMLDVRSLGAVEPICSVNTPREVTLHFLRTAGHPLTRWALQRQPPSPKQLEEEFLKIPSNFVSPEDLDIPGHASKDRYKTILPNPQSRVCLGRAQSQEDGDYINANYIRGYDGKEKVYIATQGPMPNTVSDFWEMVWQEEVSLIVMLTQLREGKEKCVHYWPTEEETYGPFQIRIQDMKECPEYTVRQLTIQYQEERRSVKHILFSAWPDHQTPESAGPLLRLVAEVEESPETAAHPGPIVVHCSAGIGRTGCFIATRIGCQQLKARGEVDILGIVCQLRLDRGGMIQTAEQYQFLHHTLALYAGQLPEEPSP
PLAP act = human PLAP activation; AID 696; activation fold at 20 µM; 1.2% of 96,000 active; P05187; purified PLAP enzyme, luminescent substrate read-out; stronger effect = higher value; in the data active = activation fold above about 2
Ecoli tolC = growth inhibitors of E. coli BW25113 tolC mutant; AID 573; OD615; 2.2% of 65,000 active; growth inhibition, % at 10 µM (by protocol);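 active = growth inhibition at or above a cutoff equal to the mean over every tested compound plus 3 SD, cut at about 60% in these data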;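 also: growth measured after 20 h incubation at 37 °C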
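Test system: tolC-deleted E. coli BW25113; medium: LB with kanamycin 50 µg/mL; compound: single-point testing at 10 µM; incubation: 20 h compound exposure of bacteria at 37 °C; signal: OD at 615 nm; evaluation: growth inhibition in percent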
E coli WT exp = growth inhibitors of E. coli BW25113 wild type | 0.15% of 98,000 active | OD600 absorbance | AID 710 | growth inhibition, % at 100 µM;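 active = growth inhibition above about 50% at one test dose, limit read from the data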;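 also: growth measured after 20 h incubation at 37 °C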
Large screens that a line does not name were inactive. Sampled rows, rich in hits. Any-hit rate of the full collection: about 5.4%. Rule as the data show it, unless noted: active = inhibition above about 30%; inactive = the rest.

CC(C)COc1ccc(C(=O)Nc2ccc(-c3nc4ccccc4o3)cc2)cc1	none (no result: PostGolgi yeast, PostGolgi ctrl, PLAP act, Ecoli tolC, E coli WT exp)
COc1cccc(NS(=O)(=O)c2c(C)cc(C)cc2C)c1	PostGolgi ctrl 32
CCn1c2ccccc2c2nc3ccccc3nc21	PostGolgi ctrl 34.4
O=c1[nH]c(NCCCO)nc2c1C1(CCCC1)Cc1ccccc1-2	Ecoli tolC 65.4
O=c1c2c(nc3n1CCCCC3)sc1c(O)c(Br)ccc12	PostGolgi ctrl 53.8 (no result: HePTP inhibitor, Ecoli tolC)
CSc1nc2c(c(=O)n1C)C(C)(C)Cc1ccccc1-2	none (no result: PostGolgi yeast, PostGolgi ctrl, PLAP act, Ecoli tolC, E coli WT exp)
O=C(c1cc2ccccc2o1)c1cccs1	PostGolgi ctrl 31.3
CC1=CC(C)(C)N2C(=O)C3(SCC(=O)N3c3ccc(F)cc3)c3cc(C)cc1c32 (stereo not given)	PostGolgi ctrl 50.1 (no result: HePTP inhibitor, Ecoli tolC)
Cc1ccc(-c2csc(NC(=O)CCc3ccccc3)n2)cc1	none (no result: PostGolgi yeast, PostGolgi ctrl, PLAP act, Ecoli tolC, E coli WT exp)
CCN(CC)Cc1nc2c(c(=O)[nH]1)C1(CCCCC1)Cc1ccccc1-2	PostGolgi ctrl 31.5
O=C(Nc1ccc(OC(F)(F)F)cc1)c1ccc2ccccc2c1	none (no result: PostGolgi yeast, PostGolgi ctrl, PLAP act, Ecoli tolC, E coli WT exp)
N#Cc1c(SCC(N)=O)nc(-c2ccccc2)c2c1CCCC2	none
O=C(CN(Cc1ccc(F)cc1)C(=O)c1ccco1)NCc1ccc(F)cc1	none
COc1cc(/C=C2\SC(=S)N(Cc3ccccc3)C2=O)cc(Br)c1O	none (no result: PostGolgi yeast, PostGolgi ctrl, PLAP act, Ecoli tolC, E coli WT exp)
CN(C)Cc1nc2c(c(=O)[nH]1)C(C)(C)Cc1ccccc1-2	PLAP act 2.3 (no result: HePTP inhibitor, Ecoli tolC)
COc1ccccc1OCc1ccc(C(=O)n2nc(C)c(Cl)c2C)o1	PostGolgi ctrl 33
Cc1cc(C)n(-c2nc(Nc3ccccc3C)nc(-n3nc(C)cc3C)n2)n1	PostGolgi ctrl 52.6 (no result: HePTP inhibitor, Ecoli tolC)
COc1ccccc1OCc1ccc(C(=O)NC(C)(C)C)o1	none
CCOc1ccccc1NC(=O)CN(c1ccc(C)cc1)S(=O)(=O)c1c(C)n[nH]c1C	PLAP act 2.1
O=C(c1ccccc1)N1CC(COc2ccccc2)OC(c2cccnc2)O1 (stereo not given)	PostGolgi yeast 48, PostGolgi ctrl 31
O=C(c1ccco1)N(CCC(c1ccccc1)c1ccco1)Cc1ccc(F)cc1 (stereo not given)	PostGolgi ctrl 39.8 (no result: HePTP inhibitor, Ecoli tolC)
CCNC(=S)NNC(=O)CSc1nc2ccccc2n1Cc1ccccc1	none (no result: PostGolgi yeast, PostGolgi ctrl, PLAP act, Ecoli tolC, E coli WT exp)
O=C(CN(C1CC1)S(=O)(=O)c1ccc(S(=O)(=O)NC2CCCCC2)cc1)Nc1ccccc1	Ecoli tolC 83
CN(C)c1ccc(/C=N/NC(=O)CNC(=O)c2ccc(F)cc2)cc1	none (no result: PostGolgi yeast, PostGolgi ctrl, PLAP act, Ecoli tolC, E coli WT exp)
COC(=O)c1cc(NC(=O)c2ccccc2Br)cc(C(=O)OC)c1	none (no result: PostGolgi yeast, PostGolgi ctrl, PLAP act, Ecoli tolC, E coli WT exp)
CCOc1cc(S(=O)(=O)NC2CCCCCC2)ccc1F	PostGolgi ctrl 40
CCc1cccc2c1=NC(=O)C=2c1sc(=S)[nH]c1O	none (no result: PostGolgi yeast, PostGolgi ctrl, PLAP act, Ecoli tolC, E coli WT exp)
O=C(CCN1C(=O)c2ccccc2C1=O)NC1CCCCCC1	none (no result: PostGolgi yeast, PostGolgi ctrl, PLAP act, Ecoli tolC, E coli WT exp)
CCCCc1c(C)nn(-c2nnc3c4ccccc4n(CC)c3n2)c1C	PostGolgi ctrl 57.8, Ecoli tolC 75.3
Clc1ccc(OCc2nnc(-c3ccccc3Br)o2)cc1	Ecoli tolC 62.7
COc1cccc(NC(=O)C(=O)N/N=C/c2ccc(O)c(OC)c2)c1	none (no result: PostGolgi yeast, PostGolgi ctrl, PLAP act, Ecoli tolC, E coli WT exp)
Cc1ccc2c(CSc3nc4ccccc4c(=O)n3CCCO)cc(=O)oc2c1C	PostGolgi ctrl 31.7 (no result: HePTP inhibitor, Ecoli tolC)
O=C1C(=Cc2cc(Br)ccc2OCc2ccccc2)C(=O)c2ccccc21	none (no result: PostGolgi yeast, PostGolgi ctrl, PLAP act, Ecoli tolC, E coli WT exp)
CCCc1c(C)nc2ccc(OC)cc2c1SCC(=O)O	none (no result: PostGolgi yeast, PostGolgi ctrl, PLAP act, Ecoli tolC, E coli WT exp)
CC(C)c1ccc(N2C(=O)CSC23C(=O)N2CCCc4cccc3c42)cc1 (stereo not given)	none (no result: HePTP inhibitor, Ecoli tolC)
C/C(=N/NC(=O)c1ccccc1[N+](=O)[O-])c1ccc(N2C(=O)C3CCCCC3C2=O)cc1 (stereo not given)	none (no result: PostGolgi yeast, PostGolgi ctrl, PLAP act, Ecoli tolC, E coli WT exp)
O=C1CCC(/C=C/c2ccccc2)=NN1Cc1ccccc1Cl	PostGolgi ctrl 39.4 (no result: HePTP inhibitor, Ecoli tolC)
N/N=c1\sc2ccccc2n1-c1ccccc1	PostGolgi ctrl 30 (no result: HePTP inhibitor, Ecoli tolC)
CCc1ccccc1NC1=NS(=O)(=O)c2cc([N+](=O)[O-])ccc21	none (no result: PostGolgi yeast, PostGolgi ctrl, PLAP act, Ecoli tolC, E coli WT exp)
Cc1cc(C)nc(SCC(=O)N/N=C/c2ccc([N+](=O)[O-])cc2)n1	none (no result: PostGolgi yeast, PostGolgi ctrl, PLAP act, Ecoli tolC, E coli WT exp)
CC(NC(=O)c1cc2ccccc2o1)c1cccs1 (stereo not given)	none
O=S(=O)(NC1CCCCC1)c1ccc(Br)cc1	PostGolgi ctrl 32
CCCCOc1ccc(S(=O)(=O)n2ccnc2C(C)C)cc1	none (no result: PostGolgi yeast, PostGolgi ctrl, PLAP act, Ecoli tolC, E coli WT exp)
CCCC(=O)Nc1nc2ccc(Cl)cc2s1	none (no result: PostGolgi yeast, PostGolgi ctrl, PLAP act, Ecoli tolC, E coli WT exp)
CCOC(=O)Cc1c(C)nc2cc(-c3ccc(Cl)cc3)[nH]n2c1=O	none
CCC(=O)Nc1cccc(-c2cn3ccsc3n2)c1	none
